Source: paper PMC3581696 (The Journal of General Physiology, 2013)
Where “and” joins values, the source holds several entries; their conditions need not be identical. Equal entries are not always repeated.

How the values were obtained:
mEAG1 channel [1] = target: T1, mEAG1 channel (Mus musculus, UniProt Q60603); test: Inside-out patch-clamp of wild-type mEAG1 channels expressed in Xenopus oocytes; format: cell-based
T1 sequence (Q60603 1-989): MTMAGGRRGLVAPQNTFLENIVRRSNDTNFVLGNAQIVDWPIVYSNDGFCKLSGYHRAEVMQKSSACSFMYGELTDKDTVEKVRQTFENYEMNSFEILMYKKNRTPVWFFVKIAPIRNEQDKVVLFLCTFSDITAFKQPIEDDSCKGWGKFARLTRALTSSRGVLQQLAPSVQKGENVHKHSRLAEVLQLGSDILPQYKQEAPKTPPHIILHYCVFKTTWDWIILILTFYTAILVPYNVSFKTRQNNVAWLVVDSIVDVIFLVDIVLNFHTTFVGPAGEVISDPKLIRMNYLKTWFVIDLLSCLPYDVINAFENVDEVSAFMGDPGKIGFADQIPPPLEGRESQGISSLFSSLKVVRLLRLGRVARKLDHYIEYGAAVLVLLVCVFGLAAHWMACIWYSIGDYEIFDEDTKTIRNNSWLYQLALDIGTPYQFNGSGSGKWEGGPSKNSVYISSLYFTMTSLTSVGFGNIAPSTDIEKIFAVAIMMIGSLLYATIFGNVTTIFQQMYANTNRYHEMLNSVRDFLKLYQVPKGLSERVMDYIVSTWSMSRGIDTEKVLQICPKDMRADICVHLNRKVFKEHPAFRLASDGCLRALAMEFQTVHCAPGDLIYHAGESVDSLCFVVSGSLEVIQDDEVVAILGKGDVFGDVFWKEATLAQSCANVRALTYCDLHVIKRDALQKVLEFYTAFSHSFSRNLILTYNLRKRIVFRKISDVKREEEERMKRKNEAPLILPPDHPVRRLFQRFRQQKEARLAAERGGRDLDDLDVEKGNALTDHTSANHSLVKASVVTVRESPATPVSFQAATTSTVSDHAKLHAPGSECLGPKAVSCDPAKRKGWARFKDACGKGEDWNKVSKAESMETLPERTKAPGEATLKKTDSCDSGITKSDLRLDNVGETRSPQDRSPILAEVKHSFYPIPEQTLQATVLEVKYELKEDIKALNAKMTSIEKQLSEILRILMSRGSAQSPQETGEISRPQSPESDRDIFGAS

mEAG1 channel [2] = target: T1, mEAG1 channel; test: Outside-out patch-clamp of mEAG1 channels expressed in Xenopus oocytes; format: cell-based; conditions: 10 µM fisetin; outside-out patches; n = 4
How it was run: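 Outside-out patches were excised from Xenopus oocytes expressing mouse EAG1. Bath and pipette solutions were 130 mM KCl, 10 mM HEPES, 0.2 mM EDTA, pH 7.2. Patches were exposed to 10 µM flavonoid. The shift in V1/2 was taken from Boltzmann fits of tail-current conductance–voltage relationships.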

mEAG1 Δ821–989 channels = target: T2, mEAG1 Δ821–989 channels (Mus musculus, UniProt Q60603); test: Inside-out patch-clamp of post-CNBHD deletion mutant channels; format: cell-based; conditions: with 30 µM fisetin
T2 sequence (Q60603 1-820): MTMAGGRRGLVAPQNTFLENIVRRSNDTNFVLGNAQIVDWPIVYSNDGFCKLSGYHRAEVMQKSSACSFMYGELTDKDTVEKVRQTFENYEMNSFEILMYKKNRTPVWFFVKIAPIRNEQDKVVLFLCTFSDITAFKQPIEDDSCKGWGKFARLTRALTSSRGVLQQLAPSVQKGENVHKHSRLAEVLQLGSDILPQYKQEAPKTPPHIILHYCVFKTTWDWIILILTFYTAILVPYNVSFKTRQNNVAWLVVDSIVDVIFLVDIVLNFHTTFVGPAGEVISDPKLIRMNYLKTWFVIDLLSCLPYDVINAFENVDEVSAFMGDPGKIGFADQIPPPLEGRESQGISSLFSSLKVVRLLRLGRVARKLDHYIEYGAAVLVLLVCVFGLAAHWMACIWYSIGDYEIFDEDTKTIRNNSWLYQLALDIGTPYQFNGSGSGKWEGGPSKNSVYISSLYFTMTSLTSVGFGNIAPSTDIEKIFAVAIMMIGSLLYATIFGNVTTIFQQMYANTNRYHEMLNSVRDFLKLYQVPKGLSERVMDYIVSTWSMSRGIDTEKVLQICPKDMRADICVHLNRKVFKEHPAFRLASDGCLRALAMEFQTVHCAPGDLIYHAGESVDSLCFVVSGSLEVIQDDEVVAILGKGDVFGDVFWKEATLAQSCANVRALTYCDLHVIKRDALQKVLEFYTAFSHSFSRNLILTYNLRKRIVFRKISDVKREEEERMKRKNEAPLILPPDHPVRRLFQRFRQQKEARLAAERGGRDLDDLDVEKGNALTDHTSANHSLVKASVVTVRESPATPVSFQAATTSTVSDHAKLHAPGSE
How it was run: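 mEAG1 mutant cRNA was injected into defolliculated Xenopus oocytes, and the vitelline membrane was removed. Inside-out patches were bathed in symmetric 130 mM KCl, 10 mM HEPES, 0.2 mM EDTA, pH 7.2, holding at −100 mV. Steps of 0.1 s from −140 to +50 mV (10-mV increments) were followed by −120 mV tails, without or with 30 µM flavonoid. Peak tails were normalized and Boltzmann-fitted. Deactivation time constant came from single-exponential fits of the −120 mV tail after +50 mV; two-tailed t test.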

[3] = target: T3, purified C-linker/CNBHD of mEAG1 channels (Mus musculus, UniProt Q60603); test: Tryptophan-to-flavonoid FRET binding assay; conditions: 100 µM flavonoid; 4 µM protein
T3 sequence (Q60603 505-702): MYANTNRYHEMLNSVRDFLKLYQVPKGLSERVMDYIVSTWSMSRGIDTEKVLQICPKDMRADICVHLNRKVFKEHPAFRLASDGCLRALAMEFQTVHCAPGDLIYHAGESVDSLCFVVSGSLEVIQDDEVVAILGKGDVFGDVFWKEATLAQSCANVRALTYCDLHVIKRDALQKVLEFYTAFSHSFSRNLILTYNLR

[4] = target: T4, wild-type CNBHD from mEAG1 (Mus musculus, UniProt Q60603); test: Fisetin fluorescence anisotropy binding assay, wild-type CNBHD; conditions: Kd (apparent affinity), 5 µM fisetin, fit with Eq. 7
T4 sequence (Q60603 552-724): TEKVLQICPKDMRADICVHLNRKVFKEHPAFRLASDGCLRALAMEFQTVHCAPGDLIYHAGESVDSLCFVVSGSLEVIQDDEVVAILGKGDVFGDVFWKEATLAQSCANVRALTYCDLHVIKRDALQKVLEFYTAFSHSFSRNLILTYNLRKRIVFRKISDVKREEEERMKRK

[5] = Solubility limit in recording / aqueous solutions; format: physicochemical; conditions: recording solutions, aqueous buffer

For `O=c1c(O)c(-c2ccc(O)c(O)c2)oc2cc(O)ccc12` [Fisetin, 2-(3,4-dihydroxyphenyl)-3,7-dihydroxychromen-4-one], the “Hill coefficient, deactivation time constant versus fisetin plot” value (mEAG1 channel [1]) was 1.2, the “Hill coefficient, ΔV1/2 versus fisetin plot” value (mEAG1 channel [1]) was 2.2 and the “effect on mEAG1 currents at high concentration” value (mEAG1 channel [1]; concentrations of 100 µM and higher) was “inhibited mEAG1 currents”. For the same compound, the “time constant of deactivation” value (mEAG1 channel [1]; with 30 µM fisetin, at −120 mV after step to +50 mV, 4.5 ± 0.8 ms without, n = 6) was 7.2 ± 1.0 ms, the “time constant of deactivation (single tail current of Fig. 3 C)” value (mEAG1 channel [1]; with 30 µM fisetin, tail current at −120 mV after step to 50 mV, 5.3 ms before) was 13.9 ms and the “V1/2 of the conductance–voltage relationship” value (mEAG1 channel [1]; with 30 µM fisetin, −41.9 ± 4.1 mV without, n = 6) was −55.4 ± 3.7 mV. For the same compound, the “shift of the conductance–voltage relationship” value (mEAG1 channel [2]) was −8.1 ± 2.3 mV, the “rate (time constant) of deactivation” value (mEAG1 Δ821–989 channels; at −120 mV, 3.4 ± 0.7 ms without, n = 4) was 6.7 ± 2.2 ms and the “time constant of deactivation (tail currents of Fig. 5 F)” value (mEAG1 Δ821–989 channels; tail at −120 mV after step to +50 mV, 5.2 ms without) was 13.4 ms. For the same compound, the “V1/2 (Boltzmann fit of the averaged conductance–voltage relationship)” value (mEAG1 Δ821–989 channels; −31.9 mV without, Fig. 5 E) was −50.6 mV, the “V1/2 of the conductance–voltage relationship” value (mEAG1 Δ821–989 channels; −36.4 ± 2.5 mV without, n = 4) was −51.1 ± 6.0 mV and the “decrease of peak fluorescence intensity of the C-linker/CNBHD at 341 nm” value [3] was 27%. The Kd [4] was 111 µM and ≥ 111 µM and the solubility [5] was at most 150 µM.
